Source: PubChem (several laboratories)
In the library only some 0.66% were active in any assay of this set; here they are far more common.
AP complement = alternative pathway complement inhibition, orthogonal assay | Human serum alternative complement pathway, LPS-coated ELISA, C3 deposition; tested in compound mixtures | inhibition, % at 5 µM | 0.08% of 62,000 active;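 active means inhibition above 30% in each of the two pooled mixtures holding the compound, so the lower value exceeds 30%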;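 further: 0% = serum in Mg-EGTA without compound and 100% = EDTA serum blank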
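Test system: human serum alternative complement pathway, C3 deposition on LPS-coated wells; also added: Plate-bound LPS; doses: 5 µM per compound in ten-compound mixtures; schedule: 1 h at 37 °C; detection: Anti-C3 ELISA, OD 450 nm; evaluation: percent inhibition of C3 deposition onto LPS; repeats: two pool placements per compound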
BAP1 block = blocks human BAP1 ubiquitin-AMC hydrolysis | 0.48% of 72,000 active | recombinant BAP1, Ub-AMC hydrolysis fluorescence kinetic; hits give low values | Q92560 | calls only at 20 µM;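 active means activity remaining at or below 50% of control, provided the compound also passes the data quality filters; inactive means the rest, including low values that fail the filters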;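 further: 100% = DMSO wells rate and 0% = substrate alone blank rate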
Ec RNAP inh = inhibitors of Escherichia coli RNA polymerase; AID 559; inhibition, %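 (tested at 10 µM)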; E. coli RNA polymerase, fluorescence transcription assay; 0.2% of 62,000 active; P0A8V2; in the data active means inhibition above about 20%;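 further: 0% = enzyme without compound and 100% = no enzyme blank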
* = called active by the depositor; ! = a repeat was not active.

For CCC(C)OC(=O)C1=C(C)NC(=O)NC1c1ccccc1 (stereo not given) the results were BAP1 block inactive.
For N#C/C(=C\c1cccs1)Sc1nc2ccccc2s1 the results were AP complement 2, BAP1 block inactive and Ec RNAP inh 7.
O=C(CCN1C(=O)c2ccccc2C1=O)Nc1ccccc1F was read as BAP1 block inactive.
`CC(=O)c1ccc(NC(=O)CCCCCN2C(=O)c3ccccc3C2=O)cc1` gave BAP1 block inactive.
Clc1ccccc1-c1noc(C2CCC(c3ccccc3)CC2)n1 (stereo not given) was read as BAP1 block inactive.
For Oc1cnn(-c2ccccc2)c1 the results were AP complement -2, BAP1 block inactive and Ec RNAP inh 0.
Screening O=C(/N=C1\NC(=O)C(F)(C(F)(F)F)S1)NC1CCCCC1 (stereo not given) returned AP complement 8, BAP1 block inactive and Ec RNAP inh 25*.
`COc1ccc(N/C=C2/CCCCC2=O)cc1` gave AP complement -8, BAP1 block inactive and Ec RNAP inh 8.
`O=C1N(O)C2(C=CCCC2)/C(=N\O)C12CCCCC2` (stereo not given) gave AP complement -4, BAP1 block inactive and Ec RNAP inh 34*.
`CCOC(=O)C1=C(C)NC(C)=C(C(=O)OC)C1c1cccc(Cl)c1Cl` (stereo not given) gave AP complement 6, BAP1 block active! and Ec RNAP inh 7.
Screening O=C(Cn1c(CN2CCCCC2)nc2ccccc2c1=O)Nc1ccccc1 returned AP complement 36*, BAP1 block inactive and Ec RNAP inh 2.
`Cc1oc(-c2ccccc2F)nc1CS(=O)CC(=O)NCc1cccs1` (stereo not given) gave AP complement 40*, BAP1 block inactive and Ec RNAP inh 2.
CCOC(=O)c1sc(NC(=O)CCn2nnc3ccccc32)c(C(=O)OCC)c1C was read as AP complement 7, BAP1 block inactive and Ec RNAP inh 5.
Screening N#CCCn1nnc2ccccc21 returned AP complement 4, BAP1 block inactive and Ec RNAP inh 10.
CCOC(=O)N1CCC2(CC1)CC(=O)c1c(ccc3oc(C(=O)O)c(C)c13)O2 was read as AP complement -1 and Ec RNAP inh -2.
Screening CCOc1ccc(NC(=O)Cn2nnc(-c3ccccc3NC(=O)C3CC3)n2)cc1 returned AP complement -4, BAP1 block inactive and Ec RNAP inh 24*.
For CCc1ccc(C(=O)CSC2=C(C#N)C(c3ccco3)C(C(C)=O)=C(C)N2)cc1 (stereo not given) the results were AP complement 12, BAP1 block inactive and Ec RNAP inh 9.
COc1ccccc1OCC(=O)Nc1ccc(S(=O)(=O)Nc2nc(C)cc(C)n2)cc1 was read as AP complement -7, BAP1 block inactive and Ec RNAP inh 21*.
Screening Cc1cccc(NC(=O)CCN2CCN(C/C=C/c3ccccc3)CC2)c1 returned AP complement 27, BAP1 block inactive and Ec RNAP inh 8.
`CC(=O)/C(C#N)=C1\NC(=O)C(Cc2ccccc2Cl)S1` (stereo not given) gave BAP1 block inactive and Ec RNAP inh 32*.
For CCCc1cc(C(=O)NC2CCCC2)no1 the results were AP complement 40*, BAP1 block inactive and Ec RNAP inh -4.
For O=C(O)/C=C/c1ccc(O)c(O)c1 the results were AP complement 5, BAP1 block inactive and Ec RNAP inh 21*.
For CCCCCCCCCCCCCCC[C@H](O)[C@H](N)CO the results were BAP1 block active.
For CCOc1cccc(N2C(=O)CC(N3CCN(C)CC3)C2=O)c1 (stereo not given) the results were BAP1 block inactive.
For CCCCn1c(SCC(=O)Nc2nnc(CC)s2)nc2c1c(=O)n(C)c(=O)n2C the results were AP complement 1, BAP1 block inactive and Ec RNAP inh 6.
`CC(C(=O)NCc1cccs1)n1cccc1` (stereo not given) gave AP complement 14, BAP1 block inactive and Ec RNAP inh 2.
Cc1ccc(-n2c(CNc3ccc(F)cc3)nnc2SCC(=O)NCc2ccco2)cc1 was read as AP complement 16, BAP1 block inactive and Ec RNAP inh 11.
Cc1nn(-c2ccccc2)c2sc(C(=O)OCN3C(=O)c4ccccc4C3=O)cc12 was read as AP complement 0, BAP1 block active and Ec RNAP inh 7.
`CCCC(N)CCCCCC(=O)O` (stereo not given) gave AP complement -8, BAP1 block inactive and Ec RNAP inh 12.
CN1C(=O)c2c(sc3c2CC(C)(C)SC3)N2CCN=C12 was read as AP complement 35*, BAP1 block inactive and Ec RNAP inh 5.
For Cc1cc(C)cc(NC2=NC3(CCCCC3)N=C(N)N2)c1 the results were AP complement 11, BAP1 block inactive and Ec RNAP inh 7.
Cc1cc(=O)c2n(Cc3ccc(Cl)cc3)nc[n+]2[nH]1 was read as AP complement -2, BAP1 block inactive and Ec RNAP inh 49*.
COc1cc2c(cc1OC)CN(C(=O)C1Cc3ccccc3CN1S(=O)(=O)c1ccc(F)cc1)CC2 (stereo not given) was read as BAP1 block inactive.
O=c1[nH]c2ccccc2c2ccccc12 was read as BAP1 block inactive.
Screening Cc1cc(S(=O)(=O)N2CCN(c3c(C)cccc3C)CC2)ccc1F returned BAP1 block inactive.
`Cc1ccc(N2C(=O)C3C4C=CC(C4)C3C2=O)cc1Cl` (stereo not given) gave BAP1 block inactive.
Screening CCc1ccc2c(c1)[C@]1(C(=O)N2)[C@@H]2C(=O)N(Cc3ccccc3)C(=O)[C@@H]2[C@@H]2CCCN21 returned AP complement 10, BAP1 block inactive and Ec RNAP inh 9.
Screening CCCCC(=O)Nc1ccc(NC(=O)C2CC2)cn1 returned AP complement 9, BAP1 block inactive and Ec RNAP inh 8.
COc1ccc(CNC(=O)C2CCN(S(=O)(=O)c3ccc(-c4nn[nH]n4)cc3)CC2)cc1 was read as AP complement 28, BAP1 block inactive and Ec RNAP inh -1.
COc1ccccc1NC(=O)c1cc(-c2ccccc2)nc2ccccc12 was read as BAP1 block inactive.
Screening Cn1c(=O)c2c(nc(NCCCO)n2C)n(C)c1=O returned BAP1 block inactive.
Nc1nc(NC(=O)c2cccs2)nn1-c1ccccc1 was read as AP complement -5, BAP1 block inactive and Ec RNAP inh 21*.
C=CCn1c(SCC(=O)c2ccc(NS(=O)(=O)c3ccccc3)cc2)nnc1-c1cccs1 was read as Ec RNAP inh 26*.
Screening CCOC(=O)c1c(C)[nH]c(C)c1C(=O)CSc1nnnn1-c1ccccc1 returned AP complement 11, BAP1 block inactive and Ec RNAP inh 7.
Screening COc1cc(S(=O)(=O)N2CCOCC2)ccc1NC(=O)CSc1nnc(N)s1 returned AP complement 33*, BAP1 block inactive and Ec RNAP inh 2.
Screening O=C(Nc1ccon1)c1cc(-c2ccccc2)nc2ccccc12 returned AP complement -10, BAP1 block inactive and Ec RNAP inh 21*.
Screening O=C(NCc1cccs1)C(Cc1ccccc1)n1cccc1 (stereo not given) returned AP complement -7, BAP1 block inactive and Ec RNAP inh 23*.
